# Measured values published in ChEMBL document CHEMBL1821637, “Selective cytotoxicity of oxysterols through structural modulation on rings A and B. Synthesis, in vitro evaluation, and SAR” (J Med Chem, 2011).
# How the values were obtained:
# HT-29 [1] = assay: Cytotoxicity against human HT-29 cells assessed as cell viability after 48 hrs by alamar blue assay; format: functional, cell-based; settings: HT-29, 48 h
# Summary of the method: (§1)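 Alamar Blue viability assay on the human cell line named (origins given: HT-29 colorectal adenocarcinoma, HepG2 hepatocellular carcinoma, LAMA-84 myeloid leukemia, A549 lung adenocarcinoma, PC3 prostate metastasis, MCF-7 breast adenocarcinoma, ARPE-19 retinal pigment epithelium, BJ skin fibroblast). Exposure was 48 h. Sterol stocks were made in DMSO. IC50 is the concentration inhibiting 50% of cellular growth, given as the mean of at least three separate experiments.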
# HT-29 [2] = assay: Cytotoxicity against human HT-29 cells assessed as inhibition of cell growth after 96 hrs by alamar blue assay; format: functional, cell-based; settings: HT-29, 96 h
# Summary of the method: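 HT-29 and ARPE-19 cells exposed for 96 h. ARPE-19 seeded at 5 10^3 cells/well for this period. Sterol stocks in DMSO. Viability by Alamar Blue. IC50 is the concentration inhibiting 50% of cellular growth, mean of at least three separate experiments.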
# HT-29 [3] = assay: Selectivity index, ratio of IC50 for human ARPE19 cells to IC50 for human HT-29 cells; format: functional
# SH-SY5Y = assay: Cytotoxicity against human SH-SY5Y cells assessed as cell viability after 48 hrs by alamar blue assay; format: functional, cell-based
# Summary of the method: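 SH-SY5Y cells grown in DMEM/F12 (1:1) with L-glutamine, 10% heat-inactivated FBS, 100 units/mL penicillin and 0.1 mg/mL streptomycin, pH 7.4. Seeded at 5 10^3 cells/well and exposed to the sterols (DMSO stocks) for 48 h. Alamar Blue read-out. IC50 is the concentration inhibiting 50% of growth, mean of at least three separate experiments.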
# [4] = Cytotoxicity against human ARPE19 cells assessed as cell viability after 48 hrs by alamar blue assay; format: cell-based, ARPE-19; settings: Homo sapiens, ARPE-19, 48 h; summary of the method: as §1
SMILES,IC50 (HT-29 [1]),IC50 (HT-29 [2]),Ratio IC50 (HT-29 [3]),IC50 (SH-SY5Y),IC50 [4]
CO[C@]12C[C@@H](O)CC[C@]1(C)[C@H]1CC[C@]3(C)[C@@H]([C@H](C)CCCC(C)C)CC[C@H]3[C@@H]1C[C@H]2O,36.1 µM,–,–,–,–
CCCCCCCCCCCC(=O)O[C@H]1CC[C@@]2(C)C(=C[C@H](O)[C@H]3[C@@H]4CC[C@H]([C@H](C)CCCC(C)C)[C@@]4(C)CC[C@@H]32)C1,> 50 µM,> 50 µM,–,–,–
CC(C)CCC[C@@H](C)[C@H]1CC[C@H]2[C@@H]3C(=O)C(O)=C4C[C@@H](O)CC[C@]4(C)[C@H]3CC[C@]12C,36.7 µM,–,–,–,–
CC(C)CCC[C@@H](C)[C@H]1CC[C@H]2[C@@H]3[C@@H](O)C=C4C[C@@H](O)CC[C@]4(C)[C@H]3CC[C@]12C,–,–,3.13,16.4 µM,–
CC(=O)O[C@H]1CC[C@]2(C)[C@H]3CC[C@]4(C)[C@@H]([C@H](C)CCCC(C)C)CC[C@H]4[C@@H]3C[C@@H](O)[C@@]2(O)[C@H]1O,17.7 µM,14.2 µM,1.63,–,28.8 µM
CC(C)CCC[C@@H](C)[C@H]1CC[C@H]2[C@@H]3C(=O)C=C4C[C@@H](O)CC[C@]4(C)[C@H]3CC[C@]12C [7-OXOCHOLESTEROL],–,–,1.26,–,32.3 µM
CCCO[C@@H]1C[C@H]2[C@@H]3CC[C@H]([C@H](C)CCCC(C)C)[C@@]3(C)CC[C@@H]2[C@@]2(C)CC[C@H](O)C[C@]12O,25.9 µM,–,–,–,–
CC(C)CCC[C@@H](C)[C@H]1CC[C@H]2[C@@H]3[C@@H](O)C=C4[C@@H](O)[C@@H](O)CC[C@]4(C)[C@H]3CC[C@]12C,15.4 µM,–,1.66,–,25.6 µM
CC(=O)O[C@H]1CC[C@]2(C)[C@H]3CC[C@]4(C)[C@@H]([C@H](C)CCCC(C)C)CC[C@H]4[C@@H]3[C@@H](OC(C)=O)[C@@H](OC(C)=O)[C@@]2(O)C1,27 µM,26.7 µM,–,–,–
COc1cccc2c1C(=O)c1c(O)c3c(c(O)c1C2=O)C[C@@](O)(C(=O)CO)C[C@@H]3O[C@H]1C[C@H](N)[C@H](O)[C@H](C)O1 [DOXORUBICIN],–,–,–,0.5 µM,–
CC(C)CCC[C@@H](C)[C@H]1CC[C@H]2[C@@H]3C(=O)[C@H](O)[C@@]4(O)C[C@@H](O)CC[C@]4(C)[C@H]3CC[C@]12C,15.2 µM,–,1.69,–,25.7 µM
CC(C)CCC[C@@H](C)[C@H]1CC[C@H]2[C@@H]3[C@@H](O)[C@H](O)[C@H]4C[C@@H](O)CC[C@]4(C)[C@H]3CC[C@]12C,14.9 µM,–,1.28,–,19.1 µM
CC(=O)O[C@@H]1[C@H]2[C@@H]3CC[C@H]([C@H](C)CCCC(C)C)[C@@]3(C)CC[C@@H]2[C@@]2(C)CC[C@H](O)C[C@]2(O)[C@@H]1O,17 µM,15.5 µM,0.93,–,15.8 µM
CC(C)CCC[C@@H](C)[C@H]1CC[C@H]2[C@@H]3CC(=O)[C@@]4(O)C[C@@H](O)CC[C@]4(C)[C@H]3CC[C@]12C,–,–,1.99,–,33.9 µM
CC(=O)O[C@H]1C=C2C[C@@H](O)CC[C@]2(C)[C@H]2CC[C@]3(C)[C@@H]([C@H](C)CCCC(C)C)CC[C@H]3[C@H]12,26.8 µM,24.6 µM,–,–,–
"CC(C)CCC[C@@H](C)[C@H]1CC[C@H]2[C@@H]3C[C@@H](O)[C@@]4(O)C[C@@H](O)CC[C@]4(C)[C@H]3CC[C@]12C [CHOLESTAN-3beta,5alpha,6beta-TRIOL]",–,–,1.48,17.2 µM,–
CC(=O)O[C@H]1CC[C@]2(C)[C@H]3CC[C@]4(C)[C@@H]([C@H](C)CCCC(C)C)CC[C@H]4[C@@H]3[C@@H](OC(C)=O)C(=O)[C@@]2(O)C1,27.2 µM,–,–,–,–
